This note sets out measurements from ChEMBL document CHEMBL5356992, “New nitazoxanide derivatives: design, synthesis, biological evaluation, and molecular docking studies as antibacterial and antimycobacterial agents” (RSC Med Chem, 2023).

One data set has as its system Helicobacter pylori. Nature of the data set: Antibacterial activity against Helicobacter pylori ATCC 700392 by broth microdilution method. The data set is classed as functional. Put shortly: (§1)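 CLSI broth microdilution on wild-type strains. E. coli ATCC 8739, P. aeruginosa ATCC 27853 and K. pneumoniae ATCC 10031 served as Gram-negatives. S. aureus ATCC 6538 and E. faecalis ATCC 19433 served as Gram-positives. H. pylori ATCC 700392 was tested as the […]. Ciprofloxacin was the reference drug. MIC is given in μM as the mean of three experiments.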

Data set [1] has as its system Enterococcus faecalis. The data set is described as follows: Antibacterial activity against Enterococcus faecalis ATCC 19433 by broth microdilution method. Type of data set: functional. The gist of the method: as §1
Data set [2] deals with Klebsiella pneumoniae. The data set is described as follows: Antibacterial activity against Klebsiella pneumoniae ATCC 10031 by broth microdilution method. The data set is classed as functional. Put shortly:
as §1

Data set [3] deals with Mycobacterium tuberculosis. The data set is described as follows: Antimycobacterial activity against Mycobacterium tuberculosis H37Rv incubated for 7 days by alamar blue assay. Type of data set: functional. The conditions noted are these: 168 h, time 7 day. Put shortly: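 Two-fold serial dilutions in 7H9-S, with growth and sterile controls, incubated at 37 °C for 7 days. Alamar Blue then added and incubated overnight. MIC is the lowest concentration preventing the blue-to-pink change. Means of three experiments.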

Data set [4] relates to Staphylococcus aureus. The data set is described as follows: Antibacterial activity against Staphylococcus aureus ATCC 6538 by broth microdilution method. Type of data set: functional. Put shortly: as §1
The test system of data set [5] is Pseudomonas aeruginosa. Nature of the data set: Antibacterial activity against Pseudomonas aeruginosa ATCC 27853 by broth microdilution method. Type of data set: functional. The gist of the method: as §1
The subject of data set [6] is Escherichia coli. The data set is described as follows: Potency index, ratio of nitazoxanide MIC to test compound MIC for antibacterial activity against Escherichia coli ATCC 8739. The data set is classed as functional.
The subject of data set [7] is Klebsiella pneumoniae. Nature of the data set: Potency index, ratio of nitazoxanide MIC to test compound MIC for antibacterial activity against Klebsiella pneumoniae ATCC 10031. The data set is classed as functional.
The test system of data set [8] is Escherichia coli. Nature of the data set: Antibacterial activity against Escherichia coli ATCC 8739 by broth microdilution method. Type of data set: functional. Put shortly: as §1
For data set [9], the system named is Enterococcus faecalis. Nature of the data set: Potency index, ratio of nitazoxanide MIC to test compound MIC for antibacterial activity against Enterococcus faecalis ATCC 19433. The data set is classed as functional.
Data set [10] has as its system Staphylococcus aureus. The data set is described as follows: Potency index, ratio of nitazoxanide MIC to test compound MIC for antibacterial activity against Staphylococcus aureus ATCC 6538. The data set is classed as functional.
In the next data set the test system is RAW264.7. Nature of the data set: Cytotoxicity against mouse RAW264.7 cells at 25 ug/ml incubated for 48 hrs by MTT assay. The settings on record: raw264.7, 48 h, at 25 µg/mL. Type of data set: toxicity, cell-based. Put shortly: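 RAW 264.7 mouse macrophages were grown in RPMI with 10% FBS plus penicillin/streptomycin to 80–90% confluency. About 5000 cells/well were seeded on poly-L-lysine-coated plates and held 24 h at 37 °C, 5% CO2. Compound was added at 25 μg mL−1 for 48 h at 37 °C. MTT (0.5 mg mL−1) was added for 3 h, and formazan was read at 595 and 625 nm. Result is % inhibition.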

Data set [11] is described as follows: Selectivity index, ratio of cytotoxicity against mouse RAW264.7 cells to MIC for Mycobacterium tuberculosis H37Rv. Type of data set: toxicity, cell-based. The settings on record: read-out: Selectivity Index. Put shortly: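 SI is cytotoxicity divided by the MABA MIC (μg mL⁻¹) against H37Rv. For cytotoxicity, RAW 264.7 cells were grown in RPMI with 10% FBS and penicillin/streptomycin. About 5000 cells per well were seeded on poly-L-lysine plates and held 24 h at 37 °C, 5% CO2. Compounds were added at 25 μg mL⁻¹ for 48 h, then MTT (0.5 mg mL⁻¹) for 3 h. Formazan was read at 595/625 nm and reported as % inhibition.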

Data set [12] relates to Pseudomonas aeruginosa. The data set is described as follows: Potency index, ratio of nitazoxanide MIC to test compound MIC for antibacterial activity against Pseudomonas aeruginosa ATCC 27853. Type of data set: functional.

Molecules are shown by their SMILES. ≈ marks a conversion by molar mass, not a printed value.

For `O=C(Nc1ncc([N+](=O)[O-])s1)c1ccc(-n2cc(-c3ccccc3)nn2)cc1O`, the minimum inhibitory concentration (MIC) with Helicobacter pylori was 14.7 µM (≈ 6 µg/mL); in the data set with Enterococcus faecalis [1] it was 19.6 µM (≈ 8 µg/mL); in the data set with Klebsiella pneumoniae [2] it was 39.2 µM (≈ 16 µg/mL); in data set [3], over 25 mg/L; in the data set on Staphylococcus aureus [4], 29.4 µM (≈ 12 µg/mL).
In the case of `O=C(Nc1ncc([N+](=O)[O-])s1)c1ccc(-n2cc(CO)nn2)cc1O`, the MIC is 353 µM (≈ 128 µg/mL) with Pseudomonas aeruginosa [5]; 44.1 µM (≈ 16 µg/mL) against Helicobacter pylori; 132 µM (≈ 48 µg/mL) against Enterococcus faecalis [1]; 88.3 µM (≈ 32 µg/mL) in the data set with Klebsiella pneumoniae [2]; over 25 mg/L in data set [3].
On to `Cc1ccc2c(c1)C(=O)C(=O)N2Cc1cn(-c2ccc(C(=O)Nc3ncc([N+](=O)[O-])s3)c(O)c2)nn1`, for which the values for the Ratio with Escherichia coli [6], in the data set on Klebsiella pneumoniae [7] and in the data set with Enterococcus faecalis [9] were 20, “<=20” and 25, respectively. The minimum inhibitory concentration (MIC) was 7.91 µM (≈ 4 µg/mL) in the data set on Pseudomonas aeruginosa [5]; 2.96 µM (≈ 1.5 µg/mL) with Helicobacter pylori; 1.48 µM (≈ 0.748 µg/mL) in the data set on Escherichia coli [8]; 5.93 µM (≈ 3 µg/mL) in the data set with Enterococcus faecalis [1]; 3.95 µM (≈ 2 µg/mL) in the data set with Klebsiella pneumoniae [2]; over 25 mg/L in data set [3]. In the data set with Staphylococcus aureus [4], this compound came in with an MIC of 506 µM (≈ 256 µg/mL).
Regarding `O=C(Nc1ncc([N+](=O)[O-])s1)c1ccc(-n2cc(CSc3nc4ccccc4s3)nn2)cc1O`, the Ratio is 20 with Escherichia coli [6] and 25 with Staphylococcus aureus [10]. Besides, the minimum inhibitory concentration (MIC) was 31.3 µM (≈ 16 µg/mL) against Pseudomonas aeruginosa [5]; 15.6 µM (≈ 8 µg/mL) in the data set on Helicobacter pylori; 3.9 µM (≈ 2 µg/mL) in the data set with Escherichia coli [8]; 23.4 µM (≈ 12 µg/mL) with Klebsiella pneumoniae [2]; over 25 mg/L in data set [3]; 3.9 µM (≈ 2 µg/mL) against Staphylococcus aureus [4].
For `[N-]=[N+]=Nc1ccc(C(=O)Nc2ncc([N+](=O)[O-])s2)c(O)c1`, the Ratio in the data set on Escherichia coli [6] was 20. Further, the Cell growth inhibition with RAW264.7 is reported as 28.53%. Also, the MIC with Helicobacter pylori was determined as 104 µM (≈ 32 µg/mL); against Escherichia coli [8], 4.89 µM (≈ 1.5 µg/mL); with Enterococcus faecalis [1], 26.1 µM (≈ 8 µg/mL); against Klebsiella pneumoniae [2], 313 µM (≈ 96 µg/mL); in data set [3], 3.12 mg/L (≈ 10.2 µM); against Staphylococcus aureus [4], 9.79 µM (≈ 3 µg/mL). In data set [11], the selectivity ratio is 8.
As for `O=C(Nc1ncc([N+](=O)[O-])s1)c1ccc(-n2cc(CN3CCN(c4ccccc4)CC3)nn2)cc1O`, the MIC against Pseudomonas aeruginosa [5] is 2.96 µM (≈ 1.5 µg/mL); in the data set with Helicobacter pylori, 31.6 µM (≈ 16 µg/mL); with Escherichia coli [8], 11.8 µM (≈ 6 µg/mL); in the data set on Enterococcus faecalis [1], 1.97 µM (≈ 0.998 µg/mL); with Klebsiella pneumoniae [2], 253 µM (≈ 128 µg/mL); in [3], over 25 mg/L. The compound further had an MIC against Staphylococcus aureus [4] of 505 µM (≈ 256 µg/mL). Besides, the Ratio with Pseudomonas aeruginosa [12] was over 50; with Enterococcus faecalis [9] it was 25.
For the compound `O=C(O)c1cn(C2CC2)c2cc(N3CCNCC3)c(F)cc2c1=O` [CIPROFLOXACIN], the minimal inhibitory concentration (MIC) turned out to be 4.53 µM (≈ 1.5 µg/mL) with Pseudomonas aeruginosa [5]; 1.5 µM (≈ 0.497 µg/mL) against Helicobacter pylori; 0.3 µM (≈ 0.0994 µg/mL) against Escherichia coli [8]; 6.03 µM (≈ 2 µg/mL) against Enterococcus faecalis [1]; 9.05 µM (≈ 3 µg/mL) against Klebsiella pneumoniae [2]; 3.01 µM (≈ 0.997 µg/mL) against Staphylococcus aureus [4].
With `CC[C@@H](CO)NCCN[C@@H](CC)CO` [ETHAMBUTOL], the minimal inhibitory concentration (MIC) in [3] stood at 1.56 mg/L (≈ 7.64 µM).
As to `NNC(=O)c1ccncc1` [ISONIAZID], in data set [3], the MIC worked out at 0.05 mg/L (≈ 0.365 µM).
For the compound `CC(=O)Oc1ccccc1C(=O)Nc1ncc([N+](=O)[O-])s1` [NITAZOXANIDE], the Cell growth inhibition in the data set with RAW264.7 is 20.65%. In addition, the MIC came to 417 µM (≈ 128 µg/mL) in the data set with Pseudomonas aeruginosa [5]; 13 µM (≈ 4 µg/mL) against Helicobacter pylori; 104 µM (≈ 32 µg/mL) in the data set on Escherichia coli [8]; 156 µM (≈ 48 µg/mL) against Enterococcus faecalis [1]; 182 µM (≈ 56 µg/mL) against Klebsiella pneumoniae [2]; 104 µM (≈ 32 µg/mL) against Staphylococcus aureus [4]. For the same compound, the selectivity ratio in [11] amounted to 4.
In turn, `CO[C@H]1/C=C/O[C@@]2(C)Oc3c(C)c(O)c4c(O)c(c(/C=N/N5CCN(C)CC5)c(O)c4c3C2=O)NC(=O)/C(C)=C\C=C\[C@H](C)[C@H](O)[C@@H](C)[C@@H](O)[C@@H](C)[C@H](OC(C)=O)[C@@H]1C` [RIFAMPIN] displayed an MIC in data set [3] of 0.1 mg/L (≈ 0.122 µM).
As to `O=C(Nc1ncc([N+](=O)[O-])s1)c1ccccc1O` [TIZOXANIDE], the minimal inhibitory concentration (MIC) in the data set on Pseudomonas aeruginosa [5] was determined as 362 µM (≈ 96 µg/mL); against Helicobacter pylori, 11.3 µM (≈ 3 µg/mL); against Escherichia coli [8], 181 µM (≈ 48 µg/mL); against Enterococcus faecalis [1] it was 136 µM (≈ 36 µg/mL); against Klebsiella pneumoniae [2], 241 µM (≈ 64 µg/mL); in the data set with Staphylococcus aureus [4], 151 µM (≈ 40 µg/mL).
